Data: ChEMBL document CHEMBL2203189, “Synthesis and pharmacology of 1-alkyl-3-(1-naphthoyl)indoles: steric and electronic effects of 4- and 8-halogenated naphthoyl substituents” (Bioorg Med Chem, 2012)
The source made the active and inactive calls. The calls are words filed in the database; no cut-off is given here.

Experiments:
Cannabinoid receptor 1 = Cannabinoid receptor 1 (Homo sapiens, UniProt P21554); assay: Displacement of [3H]CP55940 from human CB1 receptor expressed in HEK293 cells after 1 hr by liquid scintillation spectrophotometry; assay type: cell-based
Cannabinoid receptor 1, sequence (P21554 whole entry): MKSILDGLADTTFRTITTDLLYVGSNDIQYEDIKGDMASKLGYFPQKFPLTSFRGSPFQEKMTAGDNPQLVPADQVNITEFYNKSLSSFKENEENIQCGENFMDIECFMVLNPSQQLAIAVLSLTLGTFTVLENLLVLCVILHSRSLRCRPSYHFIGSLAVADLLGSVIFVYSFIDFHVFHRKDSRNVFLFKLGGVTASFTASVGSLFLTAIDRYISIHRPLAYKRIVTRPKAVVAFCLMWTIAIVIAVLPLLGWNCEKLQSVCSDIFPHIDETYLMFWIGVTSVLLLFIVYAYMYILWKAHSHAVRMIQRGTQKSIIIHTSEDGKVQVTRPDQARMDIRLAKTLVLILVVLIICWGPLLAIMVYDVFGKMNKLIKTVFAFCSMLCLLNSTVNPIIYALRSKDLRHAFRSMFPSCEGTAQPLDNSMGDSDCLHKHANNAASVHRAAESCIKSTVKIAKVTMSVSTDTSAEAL
How it was run: (§1)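 Membranes (50 µg) from HEK-293 cells stably expressing human CB1, cultured in DMEM/10% FBS. Incubated with 0.5 nM [3H]CP55,940 and test compound at 1 nM–10 µM in buffer with BSA (5 mg/mL), 1 h at 30 °C. Nonspecific binding defined with excess unlabelled CP55,940. Filtered through GF/B, then scintillation counting.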

Cannabinoid receptor 2 = Cannabinoid receptor 2 (Homo sapiens, UniProt P34972); assay: Displacement of [3H]CP55940 from human CB2 receptor expressed in CHO cells after 1 hr by liquid scintillation spectrophotometry; assay type: cell-based
Cannabinoid receptor 2, sequence (P34972 whole entry): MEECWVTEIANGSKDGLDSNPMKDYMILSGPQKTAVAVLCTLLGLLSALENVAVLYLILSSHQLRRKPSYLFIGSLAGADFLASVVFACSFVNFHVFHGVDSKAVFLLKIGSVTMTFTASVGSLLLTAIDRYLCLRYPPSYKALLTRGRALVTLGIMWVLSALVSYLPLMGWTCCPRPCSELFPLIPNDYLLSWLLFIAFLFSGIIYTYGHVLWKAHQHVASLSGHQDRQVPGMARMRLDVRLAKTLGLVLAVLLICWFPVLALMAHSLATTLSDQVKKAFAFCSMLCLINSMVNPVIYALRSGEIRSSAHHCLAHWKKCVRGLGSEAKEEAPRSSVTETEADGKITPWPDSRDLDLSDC
How it was run: as §1, with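 “CHO” for “HEK-293”, “CB2,” for “CB1,”, “fetal calf serum.” for “FBS.”, “µM” for “µM in buffer”, “GF/B filtration,” for “Filtered through GF/B,”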

Homo sapiens = organism: Homo sapiens; assay: Selectivity ratio of Ki for human CB1 receptor to Ki for human CB2 receptor
Mus musculus [1] = assay: Locomotor activity in Harlan ICR mouse assessed as inhibition of activity level at […], iv from 5 to 15 mins by spontaneous locomotor activity test relative to vehicle treated control; assay type: functional
Mus musculus [2] = assay: Antinociceptive activity in Harlan ICR mouse assessed as latency to heat-induced tail flicking at […], iv at 20 mins relative to control; assay type: functional
Mus musculus [3] = assay: Hypothermic activity in Harlan ICR mouse assessed as change in rectal temperature at […], iv at 30 mins; assay type: functional
Mus musculus [4] = assay: Induction of catalepsy in Harlan ICR mouse at […], iv at 40 mins measured for 5 mins by ring immobility test; assay type: functional
Mus musculus [5] = assay: Locomotor activity in Harlan ICR mouse assessed as inhibition of activity level at 27 umol/kg, iv from 5 to 15 mins by spontaneous locomotor activity test relative to vehicle treated control; assay type: functional
How it was run: (§2)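 Male ICR mice, n = 6 per dose, single probe dose iv in emulphor–ethanol–saline 1:1:18. Photocell beam interruptions recorded over 10 min, at 5–15 min after dosing. Result given as % inhibition relative to the vehicle group.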

Mus musculus [6] = assay: Antinociceptive activity in Harlan ICR mouse assessed as latency to heat-induced tail flicking at 27 umol/kg, iv at 20 mins relative to control; assay type: functional
Mus musculus [7] = assay: Hypothermic activity in Harlan ICR mouse assessed as change in rectal temperature at 27 umol/kg, iv at 30 mins; assay type: functional
How it was run: (§3)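 Male ICR mice, n = 6 per dose. Single probe dose iv in emulphor–ethanol–saline 1:1:18. Rectal temperature taken with a thermistor probe at 25 mm depth before dosing and at 30 min. Result given as change from pre-injection value (°C).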

Mus musculus [8] = assay: Locomotor activity in Harlan ICR mouse assessed as inhibition of activity level at 91 umol/kg, iv from 5 to 15 mins by spontaneous locomotor activity test relative to vehicle treated control; assay type: functional; how it was run: as §2
Mus musculus [9] = assay: Hypothermic activity in Harlan ICR mouse assessed as change in rectal temperature at 91 umol/kg, iv at 30 mins; assay type: functional; how it was run: as §3
Mus musculus [10] = assay: Induction of catalepsy in iv dosed Harlan ICR mouse at 40 mins measured for 5 mins by ring immobility test; assay type: functional
Mus musculus [11] = assay: Antinociceptive activity in Harlan ICR mouse assessed as latency to heat-induced tail flicking at 91 umol/kg, iv at 20 mins relative to control; assay type: functional
Mus musculus [12] = assay: Locomotor activity in Harlan ICR mouse assessed as inhibition of activity level at 66 umol/kg, iv from 5 to 15 mins by spontaneous locomotor activity test relative to vehicle treated control; assay type: functional; how it was run: as §2
Mus musculus [13] = assay: Antinociceptive activity in Harlan ICR mouse assessed as latency to heat-induced tail flicking at 66 umol/kg, iv at 20 mins relative to control; assay type: functional
Mus musculus [14] = assay: Hypothermic activity in Harlan ICR mouse assessed as change in rectal temperature at 66 umol/kg, iv at 30 mins; assay type: functional; how it was run: as §3
Mus musculus [15] = assay: Locomotor activity in Harlan ICR mouse assessed as inhibition of activity level at 80 umol/kg, iv from 5 to 15 mins by spontaneous locomotor activity test relative to vehicle treated control; assay type: functional; how it was run: as §2
Mus musculus [16] = assay: Antinociceptive activity in Harlan ICR mouse assessed as latency to heat-induced tail flicking at 80 umol/kg, iv at 20 mins relative to control; assay type: functional
Mus musculus [17] = assay: Hypothermic activity in Harlan ICR mouse assessed as change in rectal temperature at 80 umol/kg, iv at 30 mins; assay type: functional; how it was run: as §3
Mus musculus [18] = assay: Induction of catalepsy in Harlan ICR mouse at 80 umol/kg, iv at 40 mins measured for 5 mins by ring immobility test; assay type: functional
How it was run: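 Male ICR mice given a single iv probe dose in emulphor–ethanol–saline 1:1:18. At 40 min placed on a 5.5 cm ring raised 16 cm and observed for 5 min by blinded raters. Up to 5 escapes allowed; mice escaping before 2.5 min excluded. Immobility index = time motionless / 300 s × 100.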

Mus musculus [19] = assay: Locomotor activity in Harlan ICR mouse assessed as inhibition of activity level at 68 umol/kg, iv from 5 to 15 mins by spontaneous locomotor activity test relative to vehicle treated control; assay type: functional; how it was run: as §2
Mus musculus [20] = assay: Antinociceptive activity in Harlan ICR mouse assessed as latency to heat-induced tail flicking at 68 umol/kg, iv at 20 mins relative to control; assay type: functional, organism-based
Mus musculus [21] = assay: Locomotor activity in Harlan ICR mouse assessed as inhibition of activity level at 6.9 umol/kg, iv from 5 to 15 mins by spontaneous locomotor activity test relative to vehicle treated control; assay type: functional
How it was run: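 Spontaneous activity in male ICR mice (18–25 g) after one iv tail-vein probe dose in 1:1:18 emulphor–ethanol–saline. Photocell beam interruptions (16 beams per chamber) recorded over 10 min, 5–15 min after dosing. Reported as % inhibition relative to the vehicle group. n = 6 per dose.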

Mus musculus [22] = assay: Antinociceptive activity in Harlan ICR mouse assessed as latency to heat-induced tail flicking at 6.9 umol/kg, iv at 20 mins relative to control; assay type: functional
Mus musculus [23] = assay: Hypothermic activity in Harlan ICR mouse assessed as change in rectal temperature at 6.9 umol/kg, iv at 30 mins; assay type: functional
How it was run: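 Male ICR mice, 18–25 g, dosed iv in the tail vein with a single probe dose in emulphor–ethanol–saline 1:1:18. Rectal thermistor probe inserted to 25 mm. Baseline read before injection and again at 30 min. Reported as the change from pre-injection temperature (Δ°C). n = 6 per dose.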

Mus musculus [24] = assay: Induction of catalepsy in Harlan ICR mouse at 6.9 umol/kg, iv at 40 mins measured for 5 mins by ring immobility test; assay type: functional
How it was run: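 Ring test on male ICR mice given one probe dose iv (tail vein; 1:1:18 emulphor–ethanol–saline). At 40 min each mouse is placed on a 5.5 cm ring 16 cm high and scored over 5 min by blinded observers. Up to 5 escapes allowed; data dropped if escapes occur before 2.5 min. Immobility index = time motionless/300 s × 100. n = 6 per dose.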

CCCn1cc(C(=O)c2ccc(I)c3ccccc23)c2ccccc21
Ki (Cannabinoid receptor 1): 140 nM
Ki (Cannabinoid receptor 2): 6.6 nM
Ratio Ki (Homo sapiens): 21
inhibition in vivo at […] (Mus musculus [1]): 10%
Activity (Mus musculus [2]): 26%
Activity (Mus musculus [3]): -1.7%
Activity (Mus musculus [4]): 2%

CCCCCn1cc(C(=O)c2ccc(Cl)c3ccccc23)c2ccccc21
Ki (Cannabinoid receptor 1): 2.3 nM
Ki (Cannabinoid receptor 2): 2.8 nM
Ratio Ki (Homo sapiens): 0.8
inhibition in vivo at 27 µmol/kg (Mus musculus [5]): 82%
Activity (Mus musculus [6]): 90%
Activity (Mus musculus [7]): -4.9%

CCCn1cc(C(=O)c2ccc(F)c3ccccc23)c2ccccc21
Ki (Cannabinoid receptor 1): 240 nM
Ki (Cannabinoid receptor 2): 33 nM
Ratio Ki (Homo sapiens): 7
inhibition in vivo at 91 µmol/kg (Mus musculus [8]): 67%
Activity (Mus musculus [9]): -3.3%
Activity (Mus musculus [10]): inactive
Activity (Mus musculus [11]): 59%

CCCn1c(C)c(C(=O)c2ccc(I)c3ccccc23)c2ccccc21
Ki (Cannabinoid receptor 1): 501 nM
Ki (Cannabinoid receptor 2): 20 nM
Ratio Ki (Homo sapiens): 25
inhibition in vivo at 66 µmol/kg (Mus musculus [12]): 74%
Activity (Mus musculus [13]): 60%
Activity (Mus musculus [14]): -3%

CCCCCn1cc(C(=O)c2cccc3cccc(Cl)c23)c2ccccc21
Ki (Cannabinoid receptor 1): 23 nM
Ki (Cannabinoid receptor 2): 10 nM
Ratio Ki (Homo sapiens): 2.3
inhibition in vivo at 80 µmol/kg (Mus musculus [15]): 94%
Activity (Mus musculus [16]): 100%
Activity (Mus musculus [17]): -6.9%
Activity (Mus musculus [18]): 92%

CCCn1cc(C(=O)c2cccc3cccc(I)c23)c2ccccc21
Ki (Cannabinoid receptor 1): 2960 nM
Ki (Cannabinoid receptor 2): 152 nM
Ratio Ki (Homo sapiens): 19
inhibition in vivo at 68 µmol/kg (Mus musculus [19]): -25%
Activity (Mus musculus [20]): inactive

CCCCCn1c(C)c(C(=O)c2cccc3cccc(Br)c23)c2ccccc21
Ki (Cannabinoid receptor 1): 54 nM
Ki (Cannabinoid receptor 2): 10 nM
Ratio Ki (Homo sapiens): 5.5
inhibition in vivo at 6.9 µmol/kg (Mus musculus [21]): 79%
Activity (Mus musculus [22]): 100%
Activity (Mus musculus [23]): -3.7%
Activity (Mus musculus [24]): 53%
